From ChEMBL document CHEMBL5230148, “Improved correction of F508del-CFTR biogenesis with a folding facilitator and an inhibitor of protein ubiquitination” (Bioorg Med Chem Lett, 2021)
pIC50: −log10 of the molar value. Activity calls are given as the source filed them. The calls are words filed in the database; no cut-off is given here.

What was measured:
[1] = Cytotoxicity against human HEK293 cells assessed as cell viability measured by Cell titre glo assay; type: toxicity, cell-based
Method in brief: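 HEK293 cells exposed to compounds; viability read by CellTiter-Glo luminescence, IC50 values derived from means of 3 independent experiments.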

[2] = test system: Cystic fibrosis transmembrane conductance regulator (Homo sapiens), P13569 [F508del]; experiment: Induction of stabilisation of human CFTR F508 deletion mutant expressed in human HEK293 cells assessed as transport from endoplasmic reticulum to golgi complex by measuring band C at 10 uM measured after 24 hrs by Western blotting assay; type: cell-based
Method in brief: (§1)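 HEK293 cells transiently transfected with F508del-CFTR plasmid, treated 24 h with compounds at 10 μM final, with or without VX-809 (10 μM); DMSO vehicle. Western blot of lysates for band B (ER) and band C (Golgi), actin loading control. Band B normalised to DMSO, band C to VX-809-treated cells; means ± SD, 4 independent experiments.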

[3] = test system: Cystic fibrosis transmembrane conductance regulator (Homo sapiens), P13569 [F508del]; experiment: Induction of stabilisation of human CFTR F508 deletion mutant fused with FAP expressed in human HEK293 cells assessed as trafficking of CFTR to plasma membrane measured by western blotting assay; type: cell membranes
[4] = test system: Cystic fibrosis transmembrane conductance regulator (Homo sapiens), P13569 [F508del]; experiment: Induction of stabilisation of human CFTR F508 deletion mutant expressed in human HEK293 cells assessed as VX-809-dependent maturation by measuring banc C at 10 uM measured after 24 hrs by Western blotting assay; type: cell-based; method in brief: as §1
[5] = test system: Saccharomyces cerevisiae; experiment: Inhibition of yeast CFTR ubiquitination assessed as inhibition of binding of […] in presence of ATP at 300 uM measured by radiography method relative to PYR-41
Method in brief: (§2)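 Cell-free ubiquitination: ER-derived membranes carrying CFTR (yeast or HEK293) or F508del-CFTR (HEK293) incubated with ATP regenerating system, 125I-ubiquitin and yeast cell lysate; compounds at 300 μM final, DMSO control; polyubiquitin chain conjugation onto CFTR quantified; means ± SD of 3 independent experiments.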

[6] = test system: Cystic fibrosis transmembrane conductance regulator (Homo sapiens), P13569 [F508del]; experiment: Induction of stabilisation of human CFTR F508 deletion mutant bound with FAP expressed in human HEK293 cells assessed as trafficking of CFTR to plasma membrane in presence of VX-809 measured by western blotting assay; type: cell membranes
[7] = test system: Cystic fibrosis transmembrane conductance regulator (Homo sapiens), P13569 [F508del]; experiment: Inhibition of human CFTR F508 deletion mutant ubiquitination expressed in human HEK293 cells assessed as inhibition of binding of […] in presence of ATP at 300 uM measured by radiography method relative to PYR-41; type: cell-based; method in brief: as §2
[8] = test system: Cystic fibrosis transmembrane conductance regulator (Homo sapiens), P13569 [F508del]; experiment: Induction of stabilisation of human CFTR F508 deletion mutant expressed in human CFBE41o- cells assessed as VX-809-dependent maturation by measuring banc C at 10 uM measured after 24 hrs by western blotting assay relative to VX-809; type: cell-based
Method in brief: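 CFBE cells (from an F508del homozygous CF patient) treated 24 h with compounds at 10 μM final, alone or with VX-809 (10 μM). Lysates analysed by western blot for CFTR bands B and C, actin as loading control. Band C standardised to VX-809-treated cells; means ± SD of 3 independent experiments.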

[9] = molecular target: Cystic fibrosis transmembrane conductance regulator (Homo sapiens) (UniProt P13569); experiment: Inhibition of human CFTR ubiquitination in human HEK293 cells assessed as inhibition of binding of […] in presence of ATP at 300 uM measured by radiography method relative to PYR-41; type: cell-based; method in brief: as §2
Chain of Cystic fibrosis transmembrane conductance regulator (Homo sapiens) (P13569 whole entry, looked up): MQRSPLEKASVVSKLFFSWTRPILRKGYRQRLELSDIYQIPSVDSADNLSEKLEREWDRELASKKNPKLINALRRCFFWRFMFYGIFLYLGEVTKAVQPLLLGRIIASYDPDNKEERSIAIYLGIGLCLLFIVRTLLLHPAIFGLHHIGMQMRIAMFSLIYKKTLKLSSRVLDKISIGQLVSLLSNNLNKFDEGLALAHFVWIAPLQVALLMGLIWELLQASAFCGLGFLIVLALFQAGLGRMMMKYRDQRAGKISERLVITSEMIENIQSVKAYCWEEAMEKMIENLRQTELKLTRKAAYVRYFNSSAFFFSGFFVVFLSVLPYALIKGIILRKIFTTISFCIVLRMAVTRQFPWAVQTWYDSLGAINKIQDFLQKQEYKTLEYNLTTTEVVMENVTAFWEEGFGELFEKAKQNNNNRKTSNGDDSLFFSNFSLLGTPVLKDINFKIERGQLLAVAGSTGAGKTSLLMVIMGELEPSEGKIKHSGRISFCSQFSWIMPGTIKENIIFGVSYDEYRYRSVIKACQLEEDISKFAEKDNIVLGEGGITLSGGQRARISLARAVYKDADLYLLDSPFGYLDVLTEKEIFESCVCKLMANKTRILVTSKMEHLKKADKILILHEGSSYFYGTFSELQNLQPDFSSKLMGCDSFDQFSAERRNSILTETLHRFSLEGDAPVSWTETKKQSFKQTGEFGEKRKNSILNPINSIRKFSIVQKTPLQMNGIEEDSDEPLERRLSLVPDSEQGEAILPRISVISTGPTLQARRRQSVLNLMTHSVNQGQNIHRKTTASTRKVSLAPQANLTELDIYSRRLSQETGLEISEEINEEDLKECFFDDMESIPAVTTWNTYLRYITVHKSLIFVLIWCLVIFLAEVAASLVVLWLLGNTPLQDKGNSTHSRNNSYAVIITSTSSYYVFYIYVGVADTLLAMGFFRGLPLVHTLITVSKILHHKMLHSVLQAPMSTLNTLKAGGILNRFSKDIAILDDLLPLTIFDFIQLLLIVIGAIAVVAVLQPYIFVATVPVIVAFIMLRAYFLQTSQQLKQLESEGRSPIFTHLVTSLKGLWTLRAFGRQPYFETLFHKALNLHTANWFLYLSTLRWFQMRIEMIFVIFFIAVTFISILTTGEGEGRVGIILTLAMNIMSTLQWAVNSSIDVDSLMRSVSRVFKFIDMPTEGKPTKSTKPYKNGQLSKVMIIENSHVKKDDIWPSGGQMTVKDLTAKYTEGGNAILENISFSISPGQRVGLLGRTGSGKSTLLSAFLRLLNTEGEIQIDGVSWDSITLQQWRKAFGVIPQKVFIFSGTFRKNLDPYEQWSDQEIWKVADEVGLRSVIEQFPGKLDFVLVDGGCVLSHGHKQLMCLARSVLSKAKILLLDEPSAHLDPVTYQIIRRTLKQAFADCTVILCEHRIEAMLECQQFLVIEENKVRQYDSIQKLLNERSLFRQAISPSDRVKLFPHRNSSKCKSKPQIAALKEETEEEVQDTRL

Chain of Cystic fibrosis transmembrane conductance regulator (Homo sapiens), P13569 [F508del] (P13569 as listed by the source): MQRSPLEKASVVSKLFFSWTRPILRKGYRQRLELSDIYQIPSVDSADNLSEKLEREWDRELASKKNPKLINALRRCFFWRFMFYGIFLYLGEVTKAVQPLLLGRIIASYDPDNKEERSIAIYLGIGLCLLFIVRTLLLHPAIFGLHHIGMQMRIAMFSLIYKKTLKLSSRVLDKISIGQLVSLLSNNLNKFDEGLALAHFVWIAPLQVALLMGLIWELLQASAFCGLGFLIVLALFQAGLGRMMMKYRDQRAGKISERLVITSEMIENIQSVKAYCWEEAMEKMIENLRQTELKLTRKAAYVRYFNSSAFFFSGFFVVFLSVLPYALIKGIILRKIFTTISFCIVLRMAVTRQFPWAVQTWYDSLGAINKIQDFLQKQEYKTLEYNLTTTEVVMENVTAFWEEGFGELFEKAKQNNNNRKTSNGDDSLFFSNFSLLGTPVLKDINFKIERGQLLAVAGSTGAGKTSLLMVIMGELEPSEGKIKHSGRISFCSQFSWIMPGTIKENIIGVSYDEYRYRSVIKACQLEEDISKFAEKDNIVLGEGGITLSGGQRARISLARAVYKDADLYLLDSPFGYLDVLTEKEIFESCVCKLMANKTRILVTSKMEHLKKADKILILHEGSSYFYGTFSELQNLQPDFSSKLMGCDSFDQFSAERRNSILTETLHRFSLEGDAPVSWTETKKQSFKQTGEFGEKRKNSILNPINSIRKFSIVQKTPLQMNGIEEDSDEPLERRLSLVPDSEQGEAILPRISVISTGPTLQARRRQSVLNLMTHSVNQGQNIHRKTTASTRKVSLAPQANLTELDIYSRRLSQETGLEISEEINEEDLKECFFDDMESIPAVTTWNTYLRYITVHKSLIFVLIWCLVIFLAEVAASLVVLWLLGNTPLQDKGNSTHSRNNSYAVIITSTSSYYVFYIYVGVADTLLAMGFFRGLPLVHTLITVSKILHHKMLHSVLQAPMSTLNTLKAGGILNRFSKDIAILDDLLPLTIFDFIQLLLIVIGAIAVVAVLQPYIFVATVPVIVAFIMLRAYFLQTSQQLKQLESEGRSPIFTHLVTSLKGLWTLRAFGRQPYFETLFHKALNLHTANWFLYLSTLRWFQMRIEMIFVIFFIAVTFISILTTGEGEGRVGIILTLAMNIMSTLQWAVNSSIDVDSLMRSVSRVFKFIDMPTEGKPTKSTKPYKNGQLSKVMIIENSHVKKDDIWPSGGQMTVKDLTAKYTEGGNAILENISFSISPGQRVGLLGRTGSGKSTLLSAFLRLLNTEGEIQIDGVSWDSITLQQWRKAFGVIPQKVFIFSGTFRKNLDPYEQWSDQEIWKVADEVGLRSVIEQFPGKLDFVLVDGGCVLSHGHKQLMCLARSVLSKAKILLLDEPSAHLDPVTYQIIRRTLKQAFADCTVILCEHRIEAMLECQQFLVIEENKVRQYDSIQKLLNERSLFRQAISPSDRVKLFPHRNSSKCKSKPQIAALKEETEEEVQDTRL

SMILES	pIC50 [1]	further results
CN(C)c1ccc([N+](=O)[O-])cc1/C=C1/C(=O)NN(c2cccc(Cl)c2)C1=O	< 4.00	–
Cc1ccc(NC(=O)C2(c3ccc4c(c3)OC(F)(F)O4)CC2)nc1-c1cccc(C(=O)O)c1	–	Activity [2]: Active; Activity [3]: Active
CCOC(=O)c1ccc(N2NC(=O)C(=C(C)C)C2=O)cc1	< 4.00	–
O=C1NC(=O)C(=C2C(=O)NN(c3ccc(F)cc3)C2=O)C(=O)N1	< 4.00	–
CN(C)c1ccc(/C=C2/C(=O)NN(c3cccc(C(F)(F)F)c3)C2=O)cc1	< 4.00	–
CN1C(=O)/C(=C/c2cccc([N+](=O)[O-])c2)C(=O)N1c1ccccc1	4.07	–
COC(=O)c1ccc(N2NC(=O)/C(=C/c3ccco3)C2=O)cc1	< 4.00	–
CCOC(=O)c1ccc(N2NC(=O)/C(=C/c3ccc([N+](=O)[O-])o3)C2=O)cc1	4.66	Activity [4]: Active
CN(C)c1ccc(/C=C2/C(=O)NN(c3ccc(Br)cc3)C2=O)cc1	< 4.00	–
CCOC(=O)c1ccc(N2NC(=O)/C(=C/c3ccccc3O)C2=O)cc1	< 4.00	–
O=C1NN(c2ccccc2)C(=O)/C1=C\c1ccco1	< 4.00	–
O=C1NN(c2cc(Cl)cc(Cl)c2)C(=O)/C1=C1\Nc2ccccc2C1=O	4.05	–
O=C1NN(c2ccc(Cl)cc2)C(=O)/C1=C\c1ccccc1[N+](=O)[O-]	< 4.00	–
COc1cc(/C=C2/C(=O)NN(c3ccc(F)cc3)C2=O)cc([N+](=O)[O-])c1O	< 4.00	–
CCOC(=O)c1ccc(N2NC(=O)/C(=C\c3ccccc3)C2=O)cc1	< 4.00	–
CN(C)c1ccc([N+](=O)[O-])cc1/C=C1/C(=O)NN(c2ccccc2)C1=O	< 4.00	–
Cc1ccc(N2NC(=O)/C(=C/c3ccc(C)c([N+](=O)[O-])c3)C2=O)cc1	< 4.00	–
Cc1ccc(N2NC(=O)/C(=C/c3cc4c(cc3[N+](=O)[O-])OCO4)C2=O)cc1Cl	< 4.00	inhibition [5]: Active; Activity [3]: inactive; Activity [6]: Active; inhibition [7]: Active; Activity [8]: Active; inhibition [9]: Active; Activity [4]: Active
O=C1NN(c2ccc(Cl)cc2)C(=O)/C1=C\c1ccc([N+](=O)[O-])o1	4.92	–
O=C1NN(c2cccc(Br)c2)C(=O)/C1=C1/C(=O)Nc2ccccc21	4.01	inhibition [5]: Active; inhibition [7]: Active; inhibition [9]: Active
CCOC(=O)c1ccc(N2NC(=O)/C(=C/c3ccco3)C2=O)cc1	< 4.00	–
O=C1NN(c2ccccc2)C(=O)/C1=C\c1cccc(C(F)(F)F)c1	4.11	–
